Experimental data as given in paper PMC3306454 (ACS Chemical Biology, 2012).
“And” between values parts separate entries of the source, which are not always exact repeats. Identical values can stand only once. “Also recorded” adds a separate entry of the source.

Columns and labels:
[1] = tested on: RNA 1×1 nucleotide internal loops and fully paired RNA; assay: Competition dialysis, binding selectivity; conditions: 1 µM ligand, 1.6 µM RNA, 24 h
Summary of the method: (§1)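 RNAs were run-off transcribed, carried internal loops in a GNRA-hairpin cassette with a fully paired control, and were PAGE-purified. They were folded by heating at 60 °C for 5 min, then slow cooling. Dialysis units with 1.6 μM RNA stood against 1 μM ligand in buffer (8 mM NaH2PO4, 185 mM NaCl, 1 mM EDTA, pH 7.2), stirred 200 rpm, 24 h, 20–22 °C. SDS was added (1% final); Ct was measured spectrophotometrically; Cb = Ct − Cf.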

[2] = target: RNA 5’CAG/3’GUC (fully paired RNA); assay: Fluorescence anisotropy direct binding assay; conditions: read-out: Dissociation constant, 5’CAG/3’GUC
Summary of the method: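 The RNA was made by run-off transcription and PAGE-purified, then folded by heating at 60 °C. Anisotropy was read at ex 368 nm and em 500 nm. Kd came from a quadratic binding fit of anisotropy versus RNA concentration.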

[3] = tested on: RNA 5’CAG/3’GCC; assay: Competition dialysis; type: binding; conditions: bound ligand relative to amount of RNA target
Summary of the method: as §1

[4] = tested on: RNA displaying 5’CAG/3’GAC motif; assay: Optical melting experiments; type: binding; conditions: for ΔTm (1 equiv.): one equivalent of ligand; for ΔTm (2 equiv.): two equivalents of ligand
Summary of the method: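 RNA in Affinity Buffer was denatured at 90 °C and cooled to 15 °C, with ligand at 1 or 2 equivalents. Absorbance at 260 nm was recorded against temperature at 1 °C/min. Tm was calculated as ΔH°×1000/ΔS° − 273.15.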

[5] = tested on: HD patient-derived fibroblasts expressing r(CAG)69; assay: RT-PCR splicing assay in HD fibroblasts; type: cell-based, Human; conditions: for Effect on ATP2A1 splicing: initial screen, 100 µM, both cellular models
Summary of the method: (§2)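 Fibroblasts were grown in MEM with 10% FBS and nonessential amino acids. SK-N-MC cells, with or without stable r(CAG)74, were grown in DMEM with 10% FBS. At ~60% confluence they received test compound at 50–300 μM final (water for untreated) for 48 h. ~1 μg total RNA was reverse transcribed with random primers, followed by RT-PCR, 2% agarose and ethidium staining. Normal isoform fraction was the normal band over total; ≥6 experiments, two-tailed t test versus untreated.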

[6] = tested on: RNA containing 5’CUG/3’GUC; assay: Fluorescence anisotropy direct binding assay
Summary of the method: (§3)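 RNA was titrated into 50 nM fluorescent test compound in Affinity Buffer (20 mM HEPES pH 7.5, 5 mM KCl, 150 mM NaCl, 1 mM MgCl2), equilibrating 5 min between additions. Anisotropy was read at ex 368 / em 500 nm and plotted against RNA concentration. Kd came from a quadratic binding equation fit.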

[7] = target: RNA containing the 5’CAG/3’GAC motif; assay: Fluorescence anisotropy direct binding assay; conditions: read-out: Dissociation constant, 5’CAG/3’GAC
Summary of the method: as §3

[8] = tested on: RNA containing 5’CGG/3’GGC; assay: Fluorescence anisotropy direct binding assay
Summary of the method: as §3

[9] = tested on: HD fibroblasts and neuroblastoma cellular models; assay: Cell morphology; type: cell-based, Human; conditions: for Toxicity as assessed by cell morphology: initial screen, 100 µM, both cellular models
Summary of the method: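 HD patient fibroblasts (r(CAG)69) and SK-N-MC neuroblastoma cells stably expressing r(CAG)74 were grown to ~60% confluence. Fresh medium with test compound was added: 100 μM for the screen, 50–300 μM for the dose series, water for untreated. Cells were kept 48 h, and microscopic images of cell morphology served as the toxicity estimate.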

[10] = tested on: RNA 5’CAG/3’GAC; assay: Competition dialysis; type: binding; conditions: bound ligand relative to amount of RNA target
Summary of the method: as §1

[11] = tested on: RNA 5’CCG/3’GCG; assay: Fluorescence anisotropy direct binding assay
Summary of the method: as §3

[12] = tested on: r(CAG)12-MBNL1 complex; assay: TR-FRET assay, disruption of the r; type: biochemical
[13] = tested on: nuclear r(CAG)exp foci in HD-derived fibroblasts; assay: FISH of nuclear r; type: cell-based, Human
Summary of the method: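 Fibroblasts (HD line GM04281: r(CAG)17 and r(CAG)69 HTT alleles) at ~60% confluence were given test compound at 50−300 μM final, or water, for 48 h. Cells were fixed in 4% PFA/PBS at 4 °C, prehybridized (30% formamide, 2X SSC, 10 min), and hybridized with a 5′-Cy3, LNA-modified (CTG)6-CA probe. Washes were at 45 °C then 37 °C, and foci were imaged by fluorescence microscopy.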

[14] = tested on: SK-N-MC neuroblastoma cells stably expressing r(CAG)74; assay: RT-PCR splicing assay in neuroblastoma; type: cell-based, Human
Summary of the method: as §2

[15] = tested on: normal neuroblastoma cell line / control cell lines that do not express r(CAG)exp; assay: RT-PCR splicing assay in control cell lines; type: cell-based, Human
Summary of the method: as §2

[16] = neuroblastoma cells expressing r(CAG)74, 48 h

CN(C)c1ccc2cc3ccc(N(C)C)cc3nc2c1 [AO, Acridine Orange]
Binding preference among RNAs [1]: little preference for binding to a fully paired RNA or any of the RNAs with 1×1 nucleotide internal loops

COc1ccc2nc3cc(Cl)ccc3c(N)c2c1 [ACMA, 9-amino-6-chloro-2-methoxy acridine]
Binding preference among RNAs [1]: binds preferentially to the fully paired RNA and the RNA displaying 5’CCG/3’GCC

N=C(N)c1ccc(-c2cc3ccc(C(=N)N)cc3[nH]2)cc1 [DAPI, 4',6-diamidino-2-phenylindole]
Kd [2]: > 3000 nM
Binding stoichiometry to 5’CAG/3’GCC [3]: stoichiometric amounts
ΔTm (1 equiv.) [4]: 6 °C
ΔTm (2 equiv.) [4]: 10 °C
Effect on ATP2A1 splicing [5]: exacerbated splicing abnormalities of ATP2A1
Fold weaker binding to 5’CUG/3’GUC than to 5’CAG/3’GAC ([6]; fluorescence anisotropy): approximately 2.5 fold
Kd ([6]; read-out: Dissociation constant, 5’CUG/3’GUC, direct binding assay): 550 ± 200 nM
Binding preference among RNAs [1]: preferentially binds to 5’CAG/3’GAC and 5’CAG/3’GCC
Kd [7]: 220 ± 60 nM
Fold weaker binding to 5’CGG/3’GGC than to 5’CAG/3’GAC ([8]; fluorescence anisotropy): approximately 2.5 fold
Kd ([8]; read-out: Dissociation constant, 5’CGG/3’GGC, direct binding assay): 500 ± 100 nM
Toxicity as assessed by cell morphology [9]: strongest morphological changes
Binding stoichiometry to 5’CAG/3’GAC [10]: stoichiometric amounts
Fold weaker binding to 5’CCG/3’GCC than to 5’CAG/3’GAC ([11]; fluorescence anisotropy): ~ 5 fold
Kd ([11]; read-out: Dissociation constant, 5’CCG/3’GCG, direct binding assay): 990 ± 200 nM

N=C(N)Nc1ccc(OC(=O)c2ccc(NC(=N)N)cc2)cc1 [Compound D6, 4-guanidinophenyl 4-guanidinobenzoate]
Fold more potent than the other compounds studied ([12]; TR-FRET IC50): at least 20 fold
IC50 ([12]; pre-formed r(CAG)12-MBNL1 complex, TR-FRET): 3000 nM
ΔTm (1 equiv.) [4]: 3 °C
ΔTm (2 equiv.) [4]: 9 °C
Concentration giving statistically significant improvement of NCOR2 mis-splicing ([5]; HD fibroblasts, 48 h): 100 to 300 µM and 50 to 300 µM
Effect on ATP2A1 splicing [5]: most significantly improved ATP2A1 mis-splicing
Effect on nuclear r(CAG)exp foci [13]: does not disrupt the formation of nuclear r(CAG)^exp foci; also recorded: does not significantly affect the number or the intensity of nuclear r(CAG)^exp foci
Effect on MAPT pre-mRNA splicing ([14]; neuroblastoma cell line expressing 74 r(CAG) repeats): slightly worsens the splicing of the MAPT pre-mRNA toward the DM-like phenotype
Concentration giving statistically significant improvement of ATP2A1 splicing [14, 16]: 100 to 300 µM
Concentration giving statistically significant improvement of NCOR2 splicing [14, 16]: 100 to 300 µM
Effect on splicing of other tested transcripts ([15]; control cell lines that do not express toxic r(CAG)exp): does not affect the splicing
Effect on MAPT pre-mRNA splicing ([15]; normal neuroblastoma cell line): more pronounced effect
Effect on cell morphology ([9]; increasing concentration of D6): cell morphology is not affected
Toxicity as assessed by cell morphology [9]: least amount of toxicity

Cn1cc(NC(=O)c2cc(NC(=O)CN=C(N)N)cn2C)cc1C(=O)NCCC(=N)N [NTSP, netropsin]
Binding preference among RNAs [1]: slight preference for 5’CCG/3’GUC

COc1cccc2c1C(=O)c1c(O)c3c(c(O)c1C2=O)C[C@@](O)(C(C)=O)C[C@@H]3O[C@H]1C[C@H](N)[C@H](O)[C@H](C)O1 [DNM, Daunomycin]
Binding preference among RNAs [1]: prefers to bind 5’CCG/3’GAC

O=C1c2c(O)ccc(O)c2C(=O)c2c(NCCNCCO)ccc(NCCNCCO)c21 [MTX, Mitoxantrone]
Binding preference among RNAs [1]: slight preference for 5’CCG/3’GAC while it discriminates against 5’CUG/3’GCC

Nc1ccc2cc3ccc(N)cc3nc2c1 [proflavin, Proflavin]
Binding preference among RNAs [1]: little preference for binding to a fully paired RNA or any of the RNAs with 1×1 nucleotide internal loops

CCN(CC)CCCC(C)Nc1c2ccc(Cl)cc2nc2ccc(OC)cc12 (stereo not drawn) [QNC, Quinacrine]
Binding preference among RNAs [1]: prefers to bind 5’CAG/3’GCC
